Molecules are shown by their SMILES. Read-outs that look alike come from different tables or passages of the source.

One may read the AUC as concentration integrated over time. Lower therefore signals low exposure. The CL/F is the apparent clearance, not corrected for the fraction that reaches the circulation.

Series [1] in a line: Observed plasma concentrations of venetoclax concomitant with voriconazole. Type of series: in vivo. Conditions: human, oral, 100 mg. The method, boiled down: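 Adults with hematologic malignancies received test compound 100 mg orally once daily plus an azole antifungal (400 mg bid day 1, then 200 mg bid; or 200 mg bid continued). Intensive set: EDTA blood 0–1 h predose and 2–24 h post-dose on day 5–11. Validation set: troughs 0–1 h predose, day 2–22. Plasma measured by LC-MS/MS in MRM mode with deuterated internal standards; calibration range 0.05–10.0 μg/mL.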

For series [2] the following is noted: cited from earlier work.
For another series, the system named is plasma protein. Conditions: regardless of concentration; ref prescribing information; cited from earlier work.
The mark [3] stands for this setting: venetoclax 100 mg with posaconazole.

In series [1], `CC1(C)CCC(CN2CCN(c3ccc(C(=O)NS(=O)(=O)c4ccc(NCC5CCOCC5)c([N+](=O)[O-])c4)c(Oc4cnc5[nH]ccc5c4)c3)CC2)=C(c2ccc(Cl)cc2)C1` [venetoclax] registered an AUC of 52400 ng·h/mL. Besides, the “reduction of apparent oral clearance (CL/F) by CYP3A inhibitors” value in series [2] (PopPK studies, various patient populations and healthy subjects) is on record as 82–86%. Further, the CL/F in series [2] (co-administered with posaconazole, patients with AML) is 1.1 to 1.4 L/h; in series [2] (other PopPK models with strong CYP3A inhibitors as covariates), 2.2 to 3.6 L/h; in series [2] (venetoclax alone) it was 15.0 to 19.5 L/h. In addition, the AUC24h in series [2] (observed, venetoclax 70 mg with posaconazole, day 12, CV 54%) is 49100 ± 26500 ng·h/mL; in series [2] (venetoclax 50 mg with posaconazole) it was 47200 ± 27400 ng·h/mL; in series [2] (setting [3]), 76200 ± 13700 ng·h/mL; in series [2] (venetoclax 400 mg administered alone), 32800 ± 16900 ng·h/mL. Besides, the “accumulation ratio (AUC24h day 14 to day 7)” value in series [2] (venetoclax 70 mg with posaconazole 300 mg qd, range 1.0–2.9) was 1.3; in series [2] (venetoclax 400 mg alone, range 0.5–2.1), 1.0. Also, the “average AUC higher than venetoclax (400 mg) with caspofungin” value in series [2] (setting [3]) is 103%. For the same compound, the “AUC increase versus venetoclax (400 mg) with caspofungin” value in series [2] (venetoclax with voriconazole) is given as 77%. Also, in series [2] (with posaconazole), the “increase of AUC” value is recorded as 8.8 fold. Moreover, the “increase of Cmax” value in series [2] (with posaconazole) is on record as 7.1 fold. Further, the “fu (unbound fraction in plasma)” value with plasma protein is given as below 0.01.

(Values after paper PMC12065538 (Drug Design, Development and Therapy, 2025).)
